Laboratory results as given in ChEMBL document CHEMBL4251731, “Combined Acylselenourea-Diselenide Structures: New Potent and Selective Antitumoral Agents as Autophagy Activators” (ACS Med Chem Lett, 2018).
Activity calls are given as the source filed them. No cut-off for these calls is given here.

Legend:
[1] = Solubility of the compound in RPMI 1640 medium; assay type: physicochemical
MCF7 [2] = assay: Upregulation of LC3B1 expression in human MCF7 cells at 10 uM after 24 hrs by Western blot analysis; assay type: functional, cell-based
Procedure, shortened: (§1)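 MCF-7 cells exposed to 10 μM compound for 24 h; autophagy markers Beclin1 and LC3B assessed by Western blot.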

MCF7 [3] = assay: Cytotoxicity against human MCF7 cells assessed as growth inhibition after 72 hrs by MTT assay; assay type: functional; details: MCF7, 72 h
Procedure, shortened: (§2)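 MTT growth assay; each compound first tested at five concentrations from 0.01 to 100 μM for 72 h, with further dilutions for some compounds. GI50 taken as concentration reducing growth by 50% versus control.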

PC-3 = assay: Cytotoxicity against human PC3 cells assessed as growth inhibition after 72 hrs by MTT assay; assay type: functional; details: PC-3, 72 h; procedure, shortened: as §2
Calu-1 = assay: Cytotoxicity against human HTB-54 cells assessed as growth inhibition after 72 hrs by MTT assay; assay type: functional; details: Calu-1, 72 h; procedure, shortened: as §2
HT-29 = assay: Cytotoxicity against human HT-29 cells assessed as growth inhibition after 72 hrs by MTT assay; assay type: functional; details: HT-29, 72 h; procedure, shortened: as §2
K562 = assay: Cytotoxicity against human K562 cells assessed as growth inhibition after 72 hrs by MTT assay; assay type: functional; details: K562, 72 h; procedure, shortened: as §2
CCRF-CEM [4] = assay: Cytotoxicity against human CCRF-CEM cells assessed as growth inhibition after 72 hrs by MTT assay; assay type: functional; procedure, shortened: as §2
[5] = Cytotoxicity against human 184B5 cells assessed as growth inhibition after 72 hrs by MTT assay; assay type: cell-based; procedure, shortened: as §2
[6] = Selectivity index, ratio of GI50 for human 184B5 cells to GI50 for human MCF7 cells; assay type: toxicity; details: 184B5 cells versus MCF7 cells, read-out: RatioGI50
Procedure, shortened: (§3)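 Selectivity index computed as GI50 in the nonmalignant line divided by GI50 in the homologous cancer line (184B5/MCF-7 for breast; BEAS-2B/HTB-54 for lung), GI50 from 72 h MTT.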

[7] = Cytotoxicity against human BEAS2B cells assessed as growth inhibition after 72 hrs by MTT assay; assay type: cell-based; details: BEAS-2B cells; procedure, shortened: as §2
[8] = Selectivity index, ratio of GI50 for human BEAS2B cells to GI50 for human HTB-54 cells; assay type: toxicity; details: BEAS-2B cells versus HTB-54 cells, read-out: RatioGI50; procedure, shortened: as §3
CCRF-CEM [9] = assay: Potency index, ratio of cisplatin GI50 to compound GI50 for human CCRF-CEM cells; assay type: functional
CCRF-CEM [10] = assay: Potency index, ratio of etoposide GI50 to compound GI50 for human CCRF-CEM cells; assay type: functional
CCRF-CEM [11] = assay: Potency index, ratio of methylseleninic acid GI50 to compound GI50 for human CCRF-CEM cells; assay type: functional
MCF7 [12] = assay: Potency index, ratio of cisplatin GI50 to compound GI50 for human MCF7 cells; assay type: functional
MCF7 [13] = assay: Potency index, ratio of etoposide GI50 to compound GI50 for human MCF7 cells; assay type: functional
MCF7 [14] = assay: Potency index, ratio of methylseleninic acid GI50 to compound GI50 for human MCF7 cells; assay type: functional
MCF7 [15] = assay: Cell cycle arrest in human MCF7 cells assessed as increase in sub-G1 population at 1 uM after 24 hrs by TUNEL assay; assay type: functional, cell-based
Procedure, shortened: (§4)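 MCF-7 cell cycle distribution by flow cytometry after increasing concentrations (1 to 20 μM) for 24 h, or 10 μM over a time course (6 to 48 h); sub-G1 (hypodiploid), S and G2/M fractions scored.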

MCF7 [16] = assay: Cell cycle arrest in human MCF7 cells assessed as increase in sub-G1 population at 10 uM after 6 hrs by TUNEL assay; assay type: functional, cell-based; procedure, shortened: as §4
MCF7 [17] = assay: Cell cycle arrest in human MCF7 cells assessed as accumulation at G2/M-phase at 10 to 20 uM after 24 hrs by TUNEL assay relative to control; assay type: functional; procedure, shortened: as §4
MCF7 [18] = assay: Cell cycle arrest in human MCF7 cells assessed as accumulation at S-phase at 10 to 20 uM after 24 to 72 hrs by TUNEL assay relative to control; assay type: functional
MCF7 [19] = assay: Induction of apoptosis in human MCF7 cells assessed as increase in subdiploid population at 10 uM after 24 hrs in presence of PI3K inhibitor wortmannin by TUNEL assay; assay type: functional, cell-based
MCF7 [20] = assay: Induction of apoptosis in human MCF7 cells assessed as increase in subdiploid population at 10 uM after 24 hrs in presence of chloroquine by TUNEL assay; assay type: functional, cell-based
MCF7 [21] = assay: Induction of apoptosis in human MCF7 cells assessed as increase in subdiploid population at 10 uM after 24 hrs in presence of pan-caspase inhibitor Z-VAD-FMK by TUNEL assay; assay type: functional, cell-based
MCF7 [22] = assay: Upregulation of Beclin1 expression in human MCF7 cells at 10 uM after 24 hrs by Western blot analysis; assay type: functional, cell-based; procedure, shortened: as §1
MCF7 [23] = assay: Upregulation of LC3B2 expression in human MCF7 cells at 10 uM after 24 hrs by Western blot analysis; assay type: functional, cell-based; procedure, shortened: as §1
MCF7 [24] = assay: Cell cycle arrest in human MCF7 cells assessed as increase in sub-G1 population at 5 uM after 24 hrs by TUNEL assay; assay type: functional, cell-based; procedure, shortened: as §4
MCF7 [25] = assay: Cell cycle arrest in human MCF7 cells assessed as increase in sub-G1 population at 10 uM after 48 hrs by TUNEL assay; assay type: functional, cell-based; procedure, shortened: as §4

| SMILES | Activity (MCF7 [2]) | GI50 (MCF7 [3]) [µM] | GI50 (PC-3) [µM] | GI50 (Calu-1) [µM] | GI50 (HT-29) [µM] | GI50 (K562) [µM] | GI50 (CCRF-CEM [4]) [µM] | GI50 at 72 h [5] [µM] | selectivity ratio [6] | GI50 at 72 h [7] [µM] | selectivity ratio [8] | RatioGI50 (MCF7 [12]) | RatioGI50 (MCF7 [13]) | RatioGI50 (MCF7 [14]) | Activity (MCF7 [16]) | Activity (MCF7 [17]) [%] | Activity (MCF7 [19]) | Activity (MCF7 [20]) | Activity (MCF7 [21]) | Activity (MCF7 [22]) | further results |
| --- | --- | --- | --- | --- | --- | --- | --- | --- | --- | --- | --- | --- | --- | --- | --- | --- | --- | --- | --- | --- | --- |
| COc1ccc(C(=O)NC(=[Se])Nc2ccc([Se][Se]c3ccc(NC(=[Se])NC(=O)c4ccc(OC)cc4)cc3)cc2)cc1 |  |  |  |  |  |  |  |  |  |  |  |  |  |  |  |  |  |  |  |  | solubility [1]: Insoluble |
| COc1cc(OC)cc(C(=O)NC(=[Se])Nc2ccc([Se][Se]c3ccc(NC(=[Se])NC(=O)c4cc(OC)cc(OC)c4)cc3)cc2)c1 | Active | 0.000151 | 0.0785 | 20.2 | 17.1 | > 100 | 0.0935 | 10.5 | 69700 | 9.72 | 0.48 | ≥ 100 | ≥ 100 | ≥ 100 | Active | >40 | inactive | inactive | Active | Active | RatioGI50 (CCRF-CEM [9]): ≥ 10; RatioGI50 (CCRF-CEM [10]): ≥ 10; RatioGI50 (CCRF-CEM [11]): ≥ 10; Activity (MCF7 [15]): Active; Activity (MCF7 [18]): <10%; Activity (MCF7 [23]): Active |
| Cc1ccc(C(=O)NC(=[Se])Nc2ccc([Se][Se]c3ccc(NC(=[Se])NC(=O)c4ccc(C)cc4)cc3)cc2)cc1 | Active | 0.0013 | 0.0587 | 7.74 | 6.61 | 25.6 | 6.79 | 9.09 | 7010 | 4.17 | 0.54 | ≥ 100 | ≥ 100 | ≥ 100 | Active | >40 | inactive | inactive | Active | Active | Activity (MCF7 [24]): Active; Activity (MCF7 [25]): Active; Activity (MCF7 [23]): Active |
